In brackets after ≈: the same amount, converted by molar mass.
Columns and labels:
[1] = Kinetic aqueous solubility of the compound in pH 7.4 phosphate buffered saline incubated for 24 hrs under shaking condition by HPLC analysis; assay type: physicochemical; conditions: read-out: Kinetic_solubility
Outline: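 Dry powder shaken 24 h at 25 °C in 0.1 M phosphate buffer, pH 7.4, then filtered through a 0.45 µm membrane. Concentration determined by HPLC against a standard of the compound in DMSO. Mean of three separate assays in triplicate.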

[2] = target: Tyrosine-protein kinase BTK (Homo sapiens, UniProt Q06187); assay: Reversible inhibition of FAM-labeled peptide binding to full-length human N-terminal GST-tagged BTK (2 to 659 residues) expressed in baculovirus infected Sf21 insect cells at preincubated for 10 mins followed by FAM-labeled peptide addition and measured by off-chip mobility shift assay
Tyrosine-protein kinase BTK, sequence (Q06187 whole entry, the tested form may be a part): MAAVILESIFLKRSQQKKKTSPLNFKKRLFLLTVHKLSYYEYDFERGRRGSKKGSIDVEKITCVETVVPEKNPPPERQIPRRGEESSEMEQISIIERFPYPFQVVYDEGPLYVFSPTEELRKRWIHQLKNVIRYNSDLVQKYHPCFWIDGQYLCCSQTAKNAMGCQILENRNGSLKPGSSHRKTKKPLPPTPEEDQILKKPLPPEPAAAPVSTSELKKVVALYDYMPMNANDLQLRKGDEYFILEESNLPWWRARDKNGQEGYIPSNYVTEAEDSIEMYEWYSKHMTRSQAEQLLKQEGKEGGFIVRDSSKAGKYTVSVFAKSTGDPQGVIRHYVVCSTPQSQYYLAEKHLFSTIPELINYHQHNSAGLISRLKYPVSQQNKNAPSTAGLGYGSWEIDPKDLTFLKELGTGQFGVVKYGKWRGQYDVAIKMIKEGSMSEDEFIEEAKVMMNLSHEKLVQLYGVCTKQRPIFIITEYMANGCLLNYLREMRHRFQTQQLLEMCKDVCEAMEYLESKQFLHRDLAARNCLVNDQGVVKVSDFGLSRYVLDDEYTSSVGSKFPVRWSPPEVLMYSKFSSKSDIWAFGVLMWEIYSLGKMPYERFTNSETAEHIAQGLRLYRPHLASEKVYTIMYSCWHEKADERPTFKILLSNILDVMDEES

| SMILES | solubility kinetic at 24 h [1] [µg/mL] | IC50 [2] [nM] |
| --- | --- | --- |
| Cc1cc2cn[nH]c2cc1-c1cccc2c(N)c(C(N)=O)cnc12 | 10.5 (≈ 33.1 µM) | 72.8 |
| Cc1cc2cn[nH]c2cc1-c1cccc2c(N)c(C(N)=O)nnc12 | < 0.05 | – |
